# Data: article PMC8811920 (ACS Omega, 2022)
# Experiments:
# M. luteus = assay: Antibacterial assay of isolated compounds, M. luteus; assay type: cell-based; conditions: cefixime positive control
# Salmonella typhi = assay: Antibacterial assay of isolated compounds, S. typhi; assay type: cell-based; conditions: cefixime positive control
# S. aureus (ATCC # 6538) = assay: Antibacterial disc diffusion, S. aureus; assay type: cell-based, Staphylococcus aureus; conditions: isolated compounds; cefixime positive control
# S. setubal = assay: Antibacterial assay of isolated compounds, S. setubal; assay type: cell-based; conditions: cefixime positive control
# urease = assay: Urease inhibition assay; assay type: biochemical; conditions: 10 μL sample, 4 mg/mL in DMSO
# Outline: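 Mix: 25 μL urease, 50 μL phosphate buffer (3 mM, pH 4.5, containing 100 mM urea) and 10 μL sample (4 mg/mL in DMSO); 15 min at 30 °C. Ammonia detected by phenol–nitroprusside reagent plus alkaline hypochlorite, then 50 min at 30 °C. Read at 630 nm. Thiourea as control. % inhibition = (OD blank − OD sample)/OD blank × 100.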
# lipase = assay: Lipase inhibition assay; assay type: biochemical; conditions: 50 μL sample, 4 mg/mL in DMSO
# Outline: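 Lipase dissolved at 10 mg/mL in ultrapure water, spun 5 min at 16,000 rpm; supernatant used. Assay buffer 100 mM Tris, pH 8.2. Mix: 350 μL buffer, 150 μL lipase, 50 μL sample (4 mg/mL in DMSO). Started with 450 μL substrate: 0.08% v/v olive oil in 5 mM sodium acetate pH 5.0 with 1% Triton X-100. Incubated 2 h at 37 °C, spun, read at 400 nm. Orlistat standard. % inhibition = (OD blank − OD sample)/OD blank × 100.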
# Total reducing power = conditions: sample 4 mg/mL in DMSO, ascorbic acid equivalents
# Outline: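 200 μL sample (4 mg/mL in DMSO) mixed with 400 μL phosphate buffer (0.2 mol/L, pH 6.6) and 1% potassium ferricyanide; 20 min at 50 °C. Added 10% trichloroacetic acid and centrifuged 10 min at 3000 rpm. 200 μL of upper layer mixed with 0.1% FeCl3 and read at 630 nm. Expressed as μg ascorbic acid equivalent/mg extract from a calibration curve. Triplicate.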
# α-amylase = assay: α-Amylase inhibition assay; assay type: biochemical; conditions: 10 μL sample, 4 mg/mL in DMSO
# Outline: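 Mix in pH 6.8 phosphate buffer: α-amylase (0.14 U/mL), 10 μL sample (4 mg/mL in DMSO) and starch (2 mg/mL); 30 min at 50 °C. Stopped with 1 M HCl, then iodine/KI reagent (5 mM each) added. Read at 540 nm. Acarbose positive control at 5−200 μg/mL. Sample-free well taken as 100% activity; blank lacked sample and enzyme.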
# [1] = Total antioxidant capacity; conditions: sample 4 mg/mL in DMSO, ascorbic acid equivalents
# Outline: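 100 μL sample (4 mg/mL in DMSO) mixed with 900 μL phosphomolybdenum reagent (0.6 M H2SO4, 28 mM sodium phosphate, 4 mM ammonium molybdate). Heated 90 min at 95 °C, cooled to room temperature, and 200 μL read at 630 nm. Quantified against an ascorbic acid calibration curve as μg AAE/mg extract. Triplicate.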
# [2] = DPPH radical scavenging assay; conditions: 10 μL sample + 190 μL DPPH, 30 min, 37 °C
# Outline: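 10 μL sample mixed with 190 μL DPPH solution in microplate and held 30 min at 37 °C. Absorbance read spectrophotometrically. % scavenging = (1 − Abs/Abc) × 100, where Abc is the reagent-only negative control; SC50 also described. Ascorbic acid as standard. Triplicate.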
# E. aerogenes = assay: Antibacterial assay of isolated compounds, E. aerogenes; assay type: cell-based, Escherichia aerogenes; conditions: cefixime positive control
Structure (SMILES),"antibacterial ZOI, M. luteus (M. luteus) [mm]","antibacterial ZOI, S. typhi (Salmonella typhi) [mm]","antibacterial ZOI, S. aureus (S. aureus (ATCC # 6538)) [mm]","antibacterial ZOI, S. setubal (S. setubal) [mm]",urease inhibition (%) (urease),lipase inhibition (%) (lipase),TRP (Total reducing power) [μgAAE/mg extract],amylase inhibition (%) (α-amylase),TAC [1] [μgAAE/mg extract],DPPH % (free-radical scavenging) [2] [%],"antibacterial ZOI, E. aerogenes (E. aerogenes) [mm]",other results
"O=C(O)c1cccc(O)c1 [compound 6, 3-hydroxybenzoic acid]",15 ± 1.2,16 ± 1.5,15 ± 1.6,14 ± 1.7,59.8 ± 0.6,51.9 ± 0.7,62.5 ± 1.3,31.5 ± 0.8,66.6 ± 1.5,65.8 ± 1.6,15 ± 1.4,DPPH % (free-radical scavenging) ([2]; listed as 3-Hydroxybenzoic acid): 65.8%
"COC(=O)c1ccccc1 [compound 3, methyl benzoate]",14 ± 1.1,10 ± 1.1,7 ± 0.8,13 ± 1.1,55.1 ± 1.2,50.3 ± 0.5,45.2 ± 1.6,26.2 ± 0.5,82.5 ± 1.3,49.4 ± 1.9,15 ± 1.1,TAC ([1]; listed as methyl benzoate): 82.5 μgAAE/mg extract
"C[C@H]1[C@H](C)CC[C@]2(C(=O)O)CC[C@]3(C)C(=CC[C@@H]4[C@@]5(C)CC[C@H](O)C(C)(C)[C@@H]5CC[C@]43C)[C@H]12 [compound 5, 3β-hydroxy-urs-12-en-28-oic acid]",14 ± 1.4,16 ± 1.8,13 ± 1.3,13 ± 1.2,78.8 ± 0.5,76.6 ± 0.8,76.2 ± 1.5,48.9 ± 0.6,70.4 ± 1.8,58.6 ± 1.7,12 ± 1.3,"antibacterial ZOI, S. typhi (Salmonella typhi; listed as ursolic acid): 16 mm"
"CCCCCCCCCCCCCCCCCCCCCCCCCCCCCCO [compound 2, 1-triacontanol]",10 ± 0.9,10 ± 1.3,9 ± 1.3,15 ± 1.2,82.5 ± 0.8,50.8 ± 0.9,55.2 ± 1.8,29.9 ± 1.4,89.5 ± 1.6,59.4 ± 2.1,15 ± 1.4,"antibacterial ZOI, S. setubal (S. setubal; listed as 1-triacontanol): 15 mm; TAC ([1]; listed as 1-triacontanol): 89.5 μgAAE/mg extract; antibacterial ZOI, E. aerogenes (E. aerogenes; listed as 1-triacontanol): 15 mm"
"C=C(C)[C@@H]1CC[C@]2(C)CC[C@]3(C)[C@H](CC[C@@H]4[C@@]5(C)CC[C@H](O)C(C)(C)[C@@H]5CC[C@]43C)[C@@H]12 [compound 1, lup-20(29)-en-3β-ol]",15 ± 1.1,18 ± 1.3,14 ± 1.2,12 ± 1.3,85.8 ± 0.9,84.0 ± 0.8,96.9 ± 1.6,16.0 ± 0.4,55.5 ± 1.3,68.8 ± 1.1,14 ± 1.1,"antibacterial ZOI, S. typhi (Salmonella typhi; listed as lupeol): 18 mm; TRP (Total reducing power; listed as lupeol): 96.9 μgAAE/mg extract; DPPH % (free-radical scavenging) ([2]; listed as lupeol): 68.8%"
"O=C(O)c1ccccc1 [compound 4, benzoic acid]",13 ± 1.2,15 ± 1.5,12 ± 1.6,15 ± 1.7,65.8 ± 0.6,58.9 ± 0.7,59.5 ± 1.5,36.5 ± 0.9,60.6 ± 1.8,50.8 ± 1.6,12 ± 1.4,"antibacterial ZOI, S. typhi (Salmonella typhi; listed as benzoic acid): 15 mm"
